Data taken from ChEMBL document CHEMBL1124191, “Design of rat renin inhibitory peptides” (J Med Chem, 1988).
*1 amine or outer side, *2 acyl side, *3 side chain or, on linkers, in order; H or OH if unused. Where a SMILES comes first, the peptide text is derived from it. [ ]: non-standard residue; d: D form. Ahppa(3S,4S) = O=C(C[C@H](O)[C@H](Cc1ccccc1)N[*:1])[*:2]; Sta = CC(C)C[C@H](N)[C@@H](O)CC(=O)O; Tle = CC(C)(C)[C@H](N)C(=O)O

Key:
Rattus norvegicus [1] = test: Compound evaluated for decrease in mean arterial pressure at a minimal dose of 3 ug/kg in rats; assay type: functional, Artery
Renin [2] = molecular target: T1, Renin (Homo sapiens, UniProt P00797); test: Compound was tested for its inhibitory activity against human plasma renin; assay type: cell-free
T1 sequence (P00797 whole entry): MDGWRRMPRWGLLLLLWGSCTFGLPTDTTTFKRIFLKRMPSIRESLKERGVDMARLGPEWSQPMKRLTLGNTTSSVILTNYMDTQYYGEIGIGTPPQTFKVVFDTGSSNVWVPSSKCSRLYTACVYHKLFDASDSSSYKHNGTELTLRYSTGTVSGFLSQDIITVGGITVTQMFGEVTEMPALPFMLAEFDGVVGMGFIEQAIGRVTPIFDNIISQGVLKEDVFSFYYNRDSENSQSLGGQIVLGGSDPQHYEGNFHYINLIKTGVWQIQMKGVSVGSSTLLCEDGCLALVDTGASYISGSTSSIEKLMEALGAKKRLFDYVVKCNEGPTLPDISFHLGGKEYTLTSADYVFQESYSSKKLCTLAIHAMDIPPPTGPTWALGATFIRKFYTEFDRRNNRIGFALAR

Rattus norvegicus [3] = test: Compound evaluated for decrease in mean arterial pressure at a minimal dose of 100 ug/kg in rats; assay type: functional, Artery
Renin [4] = molecular target: T2, Renin (Rattus norvegicus, UniProt P08424); test: Inhibitory activity against rat plasma renin in vitro.; assay type: cell-free
T2 sequence (P08424 whole entry): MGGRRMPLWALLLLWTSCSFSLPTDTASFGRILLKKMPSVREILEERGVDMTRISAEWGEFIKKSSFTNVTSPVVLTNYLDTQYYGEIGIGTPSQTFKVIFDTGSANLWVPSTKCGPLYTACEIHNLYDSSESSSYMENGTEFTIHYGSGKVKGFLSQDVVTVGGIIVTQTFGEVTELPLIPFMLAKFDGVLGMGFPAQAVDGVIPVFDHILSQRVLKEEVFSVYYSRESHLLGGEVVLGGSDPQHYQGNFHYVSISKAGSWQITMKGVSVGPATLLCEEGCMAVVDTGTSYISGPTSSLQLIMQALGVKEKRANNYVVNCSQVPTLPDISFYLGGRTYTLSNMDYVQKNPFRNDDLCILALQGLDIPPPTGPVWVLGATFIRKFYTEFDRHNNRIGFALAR
Procedure, shortened: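 Pooled EDTA rat plasma with added PMSF 5 mM, 8-hydroxyquinoline 3 mM and extra EDTA 5 mM, at pH 7.4, mixed with serial 1:10 peptide dilutions (Tris/DMSO), split, and incubated 1 h at 37 and 0 °C.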

| IC50 (Renin [2]) [µM] | IC50 (Renin [4]) [µM] | SMILES | other results |
| --- | --- | --- | --- |
| 0.0032 | – | CC(=O)N[C@@H](Cc1cnc[nH]1)C(=O)N1CCC[C@@H]1C(=O)N[C@@H](Cc1ccccc1)C(=O)N[C@H](C(=O)N[C@@H](CC(C)C)[C@@H](O)CC(=O)N[C@@H](CC(C)C)C(=O)N[C@@H](Cc1ccccc1)C(N)=O)C(C)C | – |
| 0.015 | – | CC(=O)N[C@@H](Cc1cnc[nH]1)C(=O)N1CCC[C@@H]1C(=O)N[C@@H](Cc1ccccc1)C(=O)N[C@H](C(=O)N[C@@H](CC1CCCCC1)[C@@H](O)CC(=O)N[C@@H](CC(C)C)C(=O)N[C@@H](Cc1ccccc1)C(N)=O)C(C)C | – |
| 0.0005 | – | CC(=O)N[C@@H](Cc1cnc[nH]1)C(=O)N1CCC[C@@H]1C(=O)N[C@@H](Cc1ccccc1)C(=O)N[C@@H](Cc1cnc[nH]1)C(=O)N[C@@H](CC1CCCCC1)[C@@H](O)CC(=O)N[C@@H](CC(C)C)C(=O)N[C@@H](Cc1ccccc1)C(N)=O | – |
| – | 0.033 | CC(=O)N[C@@H](Cc1cnc[nH]1)C(=O)N1CCC[C@H]1C(=O)N[C@@H](Cc1ccccc1)C(=O)N[C@H](C(=O)N[C@@H](CC1CCCCC1)[C@@H](O)CC(=O)N[C@@H](CC(C)C)C(=O)N[C@@H](Cc1ccccc1)C(N)=O)C(C)C | – |
| – | 0.21 | CC(=O)N[C@@H](Cc1cnc[nH]1)C(=O)N1CCC[C@H]1C(=O)N[C@@H](Cc1ccccc1)C(=O)N[C@@H](Cc1cnc[nH]1)C(=O)N[C@@H](CC(C)C)[C@@H](O)CC(=O)N[C@@H](CC(C)C)C(=O)N[C@@H](Cc1ccccc1)C(N)=O | – |

Further lines, the molecule ahead of its results:

| SMILES | IC50 (Renin [2]) [µM] | IC50 (Renin [4]) [µM] | other results |
| --- | --- | --- | --- |
| CC(=O)N[C@@H](Cc1c[nH]cn1)C(=O)N1CCC[C@H]1C(=O)N[C@@H](Cc1ccccc1)C(=O)N[C@H](C(=O)N[C@@H](CC(C)C)[C@@H](O)CC(=O)N[C@@H](CC(C)C)C(=O)N[C@@H](Cc1ccccc1)C(N)=O)C(C)C | – | – | Decrease (Rattus norvegicus [1]): 4.9% |
| CC(=O)N[C@@H](Cc1cnc[nH]1)C(=O)N1CCC[C@@H]1C(=O)N[C@@H](Cc1ccccc1)C(=O)N[C@@H](Cc1cnc[nH]1)C(=O)N[C@@H](CC(C)C)[C@@H](O)CC(=O)N[C@@H](CC(C)C)C(=O)N[C@@H](Cc1ccccc1)C(N)=O | 0.014 | – | – |
| CC(=O)N[C@@H](Cc1c[nH]cn1)C(=O)N1CCC[C@H]1C(=O)N[C@@H](Cc1ccccc1)C(=O)N[C@@H](Cc1c[nH]cn1)C(=O)N[C@@H](CC(C)C)[C@@H](O)CC(=O)N[C@@H](CC(C)C)C(=O)N[C@@H](Cc1ccccc1)C(N)=O | – | – | Decrease (Rattus norvegicus [3]): 13.2% |
| CC(=O)N[C@@H](Cc1c[nH]cn1)C(=O)N1CCC[C@H]1C(=O)N[C@H](CC(C)C)C(=O)N[C@@H](Cc1c[nH]cn1)C(=O)N[C@@H](CC(C)C)[C@@H](O)CC(=O)N[C@@H](CC(C)C)C(=O)N[C@@H](Cc1ccccc1)C(N)=O | – | ~1000 | – |
| CC(=O)N[C@@H](Cc1c[nH]cn1)C(=O)N1CCC[C@H]1C(=O)N[C@@H](Cc1ccccc1)C(=O)N[C@H](C(=O)N[C@@H](CC(C)C)[C@@H](O)CC(=O)N[C@@H](CC(C)C)C(=O)N[C@@H](Cc1ccccc1)C(N)=O)C(C)(C)C (Ac-HPF[Tle][Sta]LF-NH2) | – | 0.4 | – |
| CC(=O)N[C@@H](Cc1c[nH]cn1)C(=O)N1CCC[C@H]1C(=O)N[C@@H](Cc1ccccc1)C(=O)N[C@@H](Cc1c[nH]cn1)C(=O)N[C@@H](CC(C)C)[C@@H](O)CC(=O)N[C@H](C(=O)N[C@@H](Cc1ccccc1)C(N)=O)C(C)C (Ac-HPFH[Sta]VF-NH2) | – | 2.8 | – |
| CC[C@H](C)[C@H](NC(=O)[C@H](Cc1ccccc1)NC(=O)[C@@H]1CCCN1C(=O)[C@H](Cc1cnc[nH]1)NC(C)=O)C(=O)N[C@@H](Cc1ccccc1)[C@@H](O)CC(=O)N[C@@H](CC(C)C)C(=O)N[C@@H](Cc1ccccc1)C(N)=O (Ac-HPFI[Ahppa(3S,4S)]LF-NH2) | – | 1.27 | – |
